Here are results for seven compounds from ChEMBL document CHEMBL4321801, “Anti-prion Butenolides and Diphenylpropanones from the Australian Ascidian Polycarpa procera” (J Nat Prod, 2019).

A short description of assay [1]: Anti-prion activity against [PSI+] protein in Saccharomyces cerevisiae STRg6 measured after 24 hrs by fluorimetry analysis. In outline:
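Whole-cell yeast assay for curing of the [PSI+] prion, which depends on compound uptake across the cell membrane. EC50 (μM) reported ± SE. Guanabenz was run as the positive control.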

Another assay concerns Saccharomyces cerevisiae. Kind of assay: Anti-prion activity against [URE3] protein in Saccharomyces cerevisiae SB34 at 100 uM measured after 24 hrs by fluorimetry analysis. The method in brief:
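Whole-cell yeast assay for curing of the [URE3] prion at a single concentration of 100 μM, scored as yes/no curing. Guanabenz was run as the positive control.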

Calls of active or inactive are those of the source. No cut-off for these calls is given here.

Consider `COC1=C(c2cc(Br)c(O)c(Br)c2)[C@H](Cc2cc(Br)c(OC)c(Br)c2)OC1=O`, for which the EC50 (in general, the concentration giving half of the maximal effect) in assay [1] amounted to 67 µM. Also, in the assay on Saccharomyces cerevisiae, the outcome was Active.

In assay [1], `COc1c(Br)cc(C[C@@H]2OC(=O)C(O)=C2c2cc(Br)c(O)c(Br)c2)cc1Br` registered an EC50 of 34 µM. Moreover, the outcome in the assay on Saccharomyces cerevisiae was Active.

With `COc1c(Br)cc(C[C@H](O)C(=O)c2cc(Br)c(O)c(Br)c2)cc1Br`, the EC50 in assay [1] came out at 33 µM. For the same compound, in the assay with Saccharomyces cerevisiae, the outcome was Active.

The compound `COC1=C(c2cc(Br)c(O)c(Br)c2)[C@H](Cc2ccc(OC)c(Br)c2)OC1=O` showed an EC50 in assay [1] of 65 µM. In addition, the result in the assay with Saccharomyces cerevisiae was Active.

Take `COc1ccc(C[C@@H]2OC(=O)C(O)=C2c2cc(Br)c(O)c(Br)c2)cc1Br`: a half-maximal response in assay [1] (EC50) required 23 µM. The result in the assay with Saccharomyces cerevisiae was Active.

Consider `N=C(N)N/N=C/c1c(Cl)cccc1Cl` [GUANABENZ], for which the EC50 in assay [1] is 26 µM. Besides, the result with Saccharomyces cerevisiae was Active.

The compound `COc1ccc(C[C@H](O)C(=O)c2cc(Br)c(O)c(Br)c2)cc1Br` showed an EC50 in assay [1] of 29 µM. The result with Saccharomyces cerevisiae was Active.
